OX1R antag-1: OX1R (HCRTR1) antagonists, primary screen, fluorescence, CHO/OX1R cells, Fluo-8 calcium, orexin A | Orexin/Hypocretin receptor type 1 (Homo sapiens), O43613 | Fluo-8 calcium fluorescence | inhibition, % at 5 µM | actives 0.43% (n = 330,000) | AID 434989, 2010;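 active = inhibition above its plate's threshold, mean inhibition of all tested compounds on the plate plus 3 SD, cut at about 37% in these data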
CHO parental Ca: ATP-evoked calcium signal inhibitors, parental CHO, primary screen, counter-screen for OX1R antagonist project, cell-based, fluorescence, Fluo-8 calcium dye | actives 0.63% (n = 330,000) | parental CHO-K1, ATP-induced calcium, Fluo-8 fluorescence | AID 463079, 2010 | inhibition, % at 5.6 µM;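 active = inhibition above that plate's mean sample inhibition plus 3 SD, cut at about 26% in these data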
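test system = CHO parental line | reagent = ATP stimulus | measured by = intracellular calcium via Fluo-8 no-wash fluorescent dye | control set = ATP and no-ATP DMSO wells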
OX1R antag-2: antagonists of human orexin 1 receptor (OX1R). Orexin/Hypocretin receptor type 1 (Homo sapiens), O43613. OX1R-expressing cells, FRET antagonist read-out. inhibition, % at 6.6 µM. actives 1.8% (n = 330,000). AID 485270, 2010; in the data active = inhibition mostly above about 38%, no sharp cut-off; inactive = mostly below about 40%
TAAR1 antagonist: human TAAR1 antagonists, primary screen, Fluo-8 calcium fluorescence, CHO RD-HGA16 cells | Trace amine-associated receptor 1 (Homo sapiens), Q96RJ0 | antagonist | actives 1.5% (n = 360,000) | inhibition, % at 3 µM;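 active = inhibition above a per-plate cutoff, the mean inhibition of test compounds on that plate plus 3 SD, cut at about 49% in these data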
Target sequence (Q96RJ0 whole entry, looked up): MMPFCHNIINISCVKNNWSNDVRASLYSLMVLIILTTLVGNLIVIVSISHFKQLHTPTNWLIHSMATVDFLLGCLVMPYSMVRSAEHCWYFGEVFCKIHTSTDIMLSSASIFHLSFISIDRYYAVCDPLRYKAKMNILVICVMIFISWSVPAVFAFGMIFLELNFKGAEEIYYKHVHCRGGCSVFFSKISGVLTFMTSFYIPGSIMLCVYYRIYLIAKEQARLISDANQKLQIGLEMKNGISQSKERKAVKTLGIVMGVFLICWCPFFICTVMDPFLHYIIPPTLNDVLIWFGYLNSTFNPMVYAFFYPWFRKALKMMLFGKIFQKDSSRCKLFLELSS
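Test system – hTAAR1-expressing CHO RD-HGA16 cells, Gα16-coupled · Also added – β-PEA at EC80 concentration, post-compound challenge · Compound – 3 µM, single point · Incubation – dye loading 75 min at 37 °C, then 30 min room temperature · Measured by – Fluo-8 intracellular calcium dye fluorescence, real-time kinetic reads · Benchmarks – vehicle and agonist controls · Replicates – singlicate, one well per test compound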
TAAR1 ag: human TAAR1 agonists, primary screen, Fluo-8 calcium fluorescence, CHO RD-HGA16 cells | vehicle wells 0%, saturating PEA agonist 100% | activation, % at 3 µM | actives 0.99% (n = 360,000) | AID 624467, 2012;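 active = activation above the mean activation of all test compounds in the run plus 3 SD, cut at about 38% in these data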
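System: CHO RD-HGA16 cells carrying human TAAR1 plus Gα16; Incubation: 17-24 h seeding, 75 min 37 °C dye, 30 min RT; Measured by: Fluo-8 fluorescence, 5 s baseline then 140 s kinetic read; Control set: DMSO and PEA EC100; Replication: single well for each compound.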
Large screens that a line does not name were inactive. Sampled rows, rich in hits. Any-hit rate of the full collection: about 3.9%.

Cc1ccc(S(=O)(=O)Nc2ccc3nc(N)sc3c2)cc1	CHO parental Ca 33.8
C=C(C)Cn1c2ccc(NC(=O)NCc3ccc(F)cc3)cc2c(=O)n1C	none (no result: OX1R antag-1, CHO parental Ca, OX1R antag-2)
COc1cc(C(=O)NCCC(=O)NCc2cccs2)cc(OC)c1OC	none (no result: OX1R antag-1, CHO parental Ca, OX1R antag-2)
N#C/C(C(=O)NCCc1ccccc1)=C1/N=C(NC(=O)c2cccs2)c2ccccc21	none
COC(=O)c1cc(NC(=O)CN(c2ccc(OC)cc2)S(=O)(=O)c2ccc(F)cc2)ccc1Cl	TAAR1 antagonist 53 (no result: OX1R antag-1, CHO parental Ca, OX1R antag-2)
CCOc1ccccc1N1CCN(C(=O)c2cccc(-c3ccc(O)cc3)c2)CC1	TAAR1 antagonist 51
Cc1cccc(NC(=O)Nc2ccc(C#N)cc2)n1	none
O=C(COC(=O)C1CC2C=CC1C2)Nc1cccc(S(=O)(=O)N2CCCCC2)c1 (stereo not given)	none
Cc1nc(C(=O)N/N=C/c2[nH]ncc2Br)cs1	none
O=C(COC(=O)C1CC2C=CC1C2)Nc1cccc(S(=O)(=O)N2CCCCCC2)c1 (stereo not given)	CHO parental Ca 33, TAAR1 antagonist 68
COC(=O)C(CC(C)C)N(Cc1cc(OC)cc(OC)c1)S(=O)(=O)c1ccccc1Br (stereo not given)	none
COc1ccc(CCNC(=O)C(=O)NCC2OCCN2S(=O)(=O)c2ccccc2)cc1OC (stereo not given)	none
CN(c1cccc(NC(=O)CN(c2ccc(Cl)c(Cl)c2)S(=O)(=O)c2ccccc2)c1)S(C)(=O)=O	TAAR1 antagonist 57
Cc1ccc(C(=O)N(CC(=O)Nc2sc(C)c(C)c2C(N)=O)C2CCCC2)cc1	TAAR1 antagonist 51
CN(c1cccc(NC(=O)c2ccc(C(C)(C)C)cc2)c1)S(C)(=O)=O	none
COC(=O)N/N=C/c1cn(CCOc2ccc(OC)cc2)c2ccccc12	TAAR1 antagonist 50
CCN(CC)S(=O)(=O)c1cc(NC(=O)CNc2cccc(S(=O)(=O)N3CCCC3)c2)ccc1C	CHO parental Ca 45.4 (no result: TAAR1 antagonist, TAAR1 ag)
CC(O)(c1cccnc1)c1nc(-c2ccc(F)c(Cl)c2)cs1 (stereo not given)	none (no result: OX1R antag-1, CHO parental Ca, OX1R antag-2)
Cc1[nH]c2ccccc2c1CN1CCN(c2ccccn2)CC1	none
Nc1ccc2c3c(cccc13)-c1ccccc1-2	TAAR1 antagonist 72.1, TAAR1 ag 81.7 (no result: OX1R antag-1, CHO parental Ca, OX1R antag-2)
O=C(CS(=O)(=O)c1ccc(F)cc1)Nc1nnc(-c2ccccc2Cl)o1	OX1R antag-2 45.4
CCCCOc1ccc(C(=O)Nc2ccncc2)cc1	OX1R antag-1 45, CHO parental Ca 42
O=C(Nc1cccc(Cl)c1)C1CCCN(S(=O)(=O)c2ccc(F)cc2)C1 (stereo not given)	OX1R antag-2 41.7
Cc1nc2ccc(NS(=O)(=O)c3ccc4c(c3)OCCO4)cc2s1	OX1R antag-1 44.9
Cc1cc(F)cc(-c2cc(C(=O)NCc3ccccn3)[nH]n2)c1	none (no result: OX1R antag-1, CHO parental Ca, OX1R antag-2)
Nc1nc(Cl)cc(N2CCC(c3cc(-c4ccc(Cl)cc4Cl)n[nH]3)CC2)n1	CHO parental Ca 31.5
O=[N+]([O-])c1ccc(-c2nc(Nc3cccc(O)c3)c3ccccc3n2)cc1	TAAR1 antagonist 55.4
C#CCOc1c(/C=C\c2nc(O)c([N+](=O)[O-])c(=O)[nH]2)cc(Br)cc1OC	OX1R antag-2 53.0
c1ccc(CN2CCC3CC2c2c3cccc2N2CCOCC2)cc1 (stereo not given)	none (no result: OX1R antag-1, CHO parental Ca, OX1R antag-2)
CCN(CC)S(=O)(=O)c1cccc(NC(=O)c2ccc(SC)cc2OC)c1	TAAR1 antagonist 52
CC(=O)Nc1ccc(NC(=O)c2cc(-c3cc(C)cc(C)c3O)n[nH]2)cc1	none
CCN=C1SC(C(=O)Nc2ccc(OCC)cc2)CC(=O)N1CC (stereo not given)	none
COc1ccc(CCNC(=O)CSc2ccc(-c3cccs3)nn2)cc1	OX1R antag-2 41
CCc1nc2ccc(C(=O)Nc3cc(-c4ccccc4)ccc3OC)cn2c1N(C)Cc1nccs1	TAAR1 antagonist 53.5 (no result: OX1R antag-1, CHO parental Ca, OX1R antag-2)
CCCCCCC[C@@H](C/C=C/CCC(=O)N(C)C/C(=C/Cl)C/C(=C\C(=O)N1C[C@H](O)CC1=O)OC)OC	CHO parental Ca 41.2, TAAR1 antagonist 49.7
